Measured values: ChEMBL document CHEMBL4732100, “Water-soluble inhibitors of ABCG2 (BCRP) - A fragment-based and computational approach” (Eur J Med Chem, 2021)
Values after ≈ are worked out from the molar mass of the structure shown.

Key:
[1] = Thermodynamic solubility of compound in PBS at pH 7.4 […] by shake-flask method; type: physicochemical; conditions: buffer
[2] = molecular target: T1, Broad substrate specificity ATP-binding cassette transporter ABCG2 (Homo sapiens, UniProt Q9UNQ0); experiment: Inhibition of human ABCG2 in human MCF7/Topo cells assessed as accumulation of substrate Hoechst […] stain measured after 2 hrs by fluorometric microplate reader assay; type: cell-based
T1 sequence (Q9UNQ0 whole entry): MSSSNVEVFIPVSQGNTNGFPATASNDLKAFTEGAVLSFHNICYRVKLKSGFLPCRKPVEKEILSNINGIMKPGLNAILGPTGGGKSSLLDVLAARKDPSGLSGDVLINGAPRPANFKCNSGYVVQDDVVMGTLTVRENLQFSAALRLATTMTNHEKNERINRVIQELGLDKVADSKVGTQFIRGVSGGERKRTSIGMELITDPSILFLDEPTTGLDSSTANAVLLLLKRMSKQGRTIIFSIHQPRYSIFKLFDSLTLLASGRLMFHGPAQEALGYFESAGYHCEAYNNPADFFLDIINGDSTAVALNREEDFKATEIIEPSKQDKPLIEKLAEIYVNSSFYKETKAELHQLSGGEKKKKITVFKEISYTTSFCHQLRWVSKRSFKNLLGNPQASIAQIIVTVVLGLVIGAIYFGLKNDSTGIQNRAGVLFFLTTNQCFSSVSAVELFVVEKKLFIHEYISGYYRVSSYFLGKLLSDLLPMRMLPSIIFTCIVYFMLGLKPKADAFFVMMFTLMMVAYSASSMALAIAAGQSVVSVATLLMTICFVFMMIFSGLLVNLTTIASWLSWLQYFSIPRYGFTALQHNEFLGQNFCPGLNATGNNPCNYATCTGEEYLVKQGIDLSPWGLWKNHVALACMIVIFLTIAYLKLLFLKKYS

[3] = molecular target: T2, ABCG2 (Homo sapiens, UniProt Q9UNQ0); experiment: Inhibition of human ABCG2 in human MCF7/Topo cells assessed as accumulation of substrate Hoechst […] stain at 10 uM measured after 2 hrs by fluorometric microplate reader assay relative to FTC; type: cell-based; conditions: read-out: Imax
T2 sequence (Q9UNQ0 whole entry): T1 sequence (Q9UNQ0 whole entry)

[4] = molecular target: ATP-dependent translocase ABCB1 (Homo sapiens, UniProt P08183); experiment: Inhibition of ABCB1 in human KB-V1 cells assessed as accumulation of substrate calcein-AM stain measured after 10 mins by fluorometric microplate reader assay; type: cell-based
Procedure, shortened: (§1)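 KB-V1 cells (ABCB1-overexpressing KB variant) kept under 330 nM vinblastine. Calcein-AM accumulation read by fluorescence after intracellular cleavage to calcein. Compounds tested up to 100 µM. Inhibition is normalized to 10 µM tariquidar set to 100% (Imax). Mean ± SEM from ≥3 experiments in triplicate.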

[5] = Inhibition of human ABCC1 expressed in MDCK-MRP1 cells assessed as accumulation of substrate calcein-AM stain measured after 1 hr by fluorometric microplate reader assay; type: cell-based, Canis lupus familiaris
Procedure, shortened: (§2)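 MDCK.2 cells transfected with human ABCC1 (MDCK.2-MRP1), trypsinized with 2X trypsin/EDTA for 30 min. Calcein-AM accumulation measured fluorometrically. Compounds tested up to 100 µM. Inhibition is normalized to 30 µM reversan set to 100% (Imax). Mean ± SEM from ≥3 experiments in triplicate.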

[6] = Kinetic solubility of compound in PBS at pH 7.4 measured after 2 hrs by turbidimetric measurement; conditions: read-out: Kinetic_solubility
[7] = molecular target: ABCB1 (Homo sapiens, UniProt P08183); experiment: Inhibition of ABCB1 in human KB-V1 cells assessed as accumulation of substrate calcein-AM stain at 10 uM measured after 10 mins by fluorometric microplate reader assay relative to Tariquidar; type: cell-based; conditions: probe calcein-AM, read-out: Imax; procedure, shortened: as §1
[8] = Cytotoxicity against human MCF7/Topo cells assessed as inhibition of cell proliferation at 1 uM measured by crystal violet based microplate reader assay
Procedure, shortened: (§3)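 MCF-7/Topo cells grown in DMEM/High with 2% (v/v) 200 mM L-glutamine and 10% FCS at 37 °C, 5% CO2, kept under 550 nM topotecan. Long-term incubation with inhibitor. Value given as corrected T/C = (T−C0)/(C−C0)·100 from absorbance; cytocidal effect (T−C0)/C0·100 when T<C0. Mean ± SEM of two to three experiments, each in octuplicate.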

[9] = Cytotoxicity against human MCF7/Topo cells assessed as inhibition of cell proliferation at 10 uM measured by crystal violet based microplate reader assay; procedure, shortened: as §3
[10] = system: MDCK-MRP1; experiment: Inhibition of human ABCC1 expressed in MDCK-MRP1 cells assessed as accumulation of substrate calcein-AM stain at 30 uM measured after 1 hr by fluorometric microplate reader assay relative to Reversan; type: cell-based; conditions: Canis lupus familiaris; procedure, shortened: as §2
[11] = molecular target: T2, ABCG2; experiment: Substrate activity at ABCG2 in human MCF7/Topo cells assessed as increase in ATPase activity measured after 1 hr by colorimetric assay relative to sulfasalazine; type: cell-based; conditions: read-out: Imax
Procedure, shortened: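 Membranes prepared from MCF-7/Topo cells: homogenized in TMEP buffer pH 7 with protease inhibitors, 500 g spin, then 100,000 g for 1 h. Released inorganic phosphate read by molybdenum blue reaction. Basal activity set to 0% and 30 µM sulfasalazine to 100%. Concentration-response data; mean ± SEM of ≥3 experiments in triplicate.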

[12] = Stability of compound in human plasma at 200 uM measured up to 24 hrs by HPLC-MS analysis; type: ADME, cell-free
Procedure, shortened: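 Compound from 10 mM DMSO stock incubated in human CPD plasma at 37 °C for up to 24 h. Samples filtered (0.2 µm). Analyzed by RP-HPLC on a C8 column with acetonitrile/0.05% aq TFA gradient 20:80→95:5 over 12 min and UV detection at 220 nm. HPLC-MS run at 0 h and 24 h.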

Sequence of ABCB1 (P08183 whole entry): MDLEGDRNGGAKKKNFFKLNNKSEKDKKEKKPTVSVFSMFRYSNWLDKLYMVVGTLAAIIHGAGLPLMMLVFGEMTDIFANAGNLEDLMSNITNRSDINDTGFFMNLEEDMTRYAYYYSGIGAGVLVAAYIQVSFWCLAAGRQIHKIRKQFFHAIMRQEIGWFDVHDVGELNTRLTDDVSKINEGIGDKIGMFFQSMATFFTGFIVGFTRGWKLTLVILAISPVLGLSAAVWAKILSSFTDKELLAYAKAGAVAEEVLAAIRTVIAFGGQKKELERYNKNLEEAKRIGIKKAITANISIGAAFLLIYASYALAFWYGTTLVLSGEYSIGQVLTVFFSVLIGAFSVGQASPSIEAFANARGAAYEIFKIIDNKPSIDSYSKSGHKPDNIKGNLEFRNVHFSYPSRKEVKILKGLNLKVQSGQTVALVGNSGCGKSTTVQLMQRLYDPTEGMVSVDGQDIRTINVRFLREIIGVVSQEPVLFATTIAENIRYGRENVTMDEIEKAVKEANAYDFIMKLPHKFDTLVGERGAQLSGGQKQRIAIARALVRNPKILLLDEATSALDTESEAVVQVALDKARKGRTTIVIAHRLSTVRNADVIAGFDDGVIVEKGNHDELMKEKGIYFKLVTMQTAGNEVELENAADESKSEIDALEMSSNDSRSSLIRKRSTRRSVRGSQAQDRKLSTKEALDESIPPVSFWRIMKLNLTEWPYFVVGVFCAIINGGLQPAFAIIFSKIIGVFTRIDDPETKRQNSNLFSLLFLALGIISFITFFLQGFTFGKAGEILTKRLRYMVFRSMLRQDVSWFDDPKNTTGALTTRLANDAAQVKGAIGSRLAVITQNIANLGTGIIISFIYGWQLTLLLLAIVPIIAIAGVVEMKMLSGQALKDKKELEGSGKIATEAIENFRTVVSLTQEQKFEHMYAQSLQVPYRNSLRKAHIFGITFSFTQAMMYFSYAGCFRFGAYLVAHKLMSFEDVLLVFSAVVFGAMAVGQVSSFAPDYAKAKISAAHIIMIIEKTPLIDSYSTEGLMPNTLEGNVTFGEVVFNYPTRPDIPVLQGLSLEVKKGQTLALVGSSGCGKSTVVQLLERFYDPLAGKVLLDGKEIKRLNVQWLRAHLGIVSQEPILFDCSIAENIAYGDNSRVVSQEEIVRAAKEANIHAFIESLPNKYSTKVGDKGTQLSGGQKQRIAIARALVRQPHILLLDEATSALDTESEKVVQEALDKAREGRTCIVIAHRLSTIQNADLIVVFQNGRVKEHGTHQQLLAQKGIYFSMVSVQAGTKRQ
Sequence of ATP-dependent translocase ABCB1 (P08183 whole entry): as above

Therm_solubility [1]	IC50 ([2]; read-out: IC50)	Emax at 2 h, 10 µM [3]	IC50 ([4]; kb-v1)	IC50 [5]	solubility kinetic at 2 h [6]	IC50 ([2]; mcf7/topo)	Emax at 10 min, 10 µM [7]	IC50 ([4]; read-out: IC50)	Emax at 1 h [11]	IC50 ([5]; read-out: IC50)	Stabilty [12]	Compound	Activity [8]	Activity [9]	Imax [10]
< 100 nM	180 nM	63%	Not Active	Not Active	7 µM (≈ 4.7 µg/mL)							CCC(=O)c1ccc(-c2cn(-c3ccc(CCN4CCc5cc(OC)c(OC)cc5C4)cc3)nn2)cc1NC(=O)c1ccc2c(n1)CCCC2			
119 nM	116 nM	68%		Not Active	3 µM (≈ 1.94 µg/mL)		> 13%	> 2780 nM				CCC(=O)c1ccc(-c2cn(-c3ccc(CCN4CCc5cc(OC)c(OC)cc5C4)cc3)nn2)cc1NC(=O)c1ccc(OC)cn1			
< 100 nM	322 nM	92%	Not Active	Not Active	7 µM (≈ 4.53 µg/mL)							CCC(=O)c1ccc(-c2cn(-c3ccc(CCN4CCc5cc(OC)c(OC)cc5C4)cc3)nn2)cc1NC(=O)c1cccc(OC)n1	Non-Toxic		
< 100 nM	70 nM	91%	Not Active	Not Active	10 µM (≈ 6.62 µg/mL)							CCC(=O)c1ccc(-c2cn(-c3ccc(CCN4CCc5cc(OC)c(OC)cc5C4)cc3)nn2)cc1NC(=O)c1cccc([N+](=O)[O-])n1			
445 nM	166 nM	81%		Not Active	3 µM (≈ 1.89 µg/mL)		> 19%	> 9970 nM				CCC(=O)c1ccc(-c2cn(-c3ccc(CCN4CCc5cc(OC)c(OC)cc5C4)cc3)nn2)cc1NC(=O)c1cccc(C)n1			
78 nM			Not Active		3 µM (≈ 2 µg/mL)							CCC(=O)c1ccc(-c2cn(-c3ccc(CCN4CCc5cc(OC)c(OC)cc5C4)cc3)nn2)cc1NC(=O)c1ccc2ccccc2n1			
< 100 nM	82 nM	75%	Not Active	Not Active	10 µM (≈ 6.32 µg/mL)							CCC(=O)c1ccc(-c2cn(-c3ccc(CCN4CCc5cc(OC)c(OC)cc5C4)cc3)nn2)cc1NC(=O)c1cccc(N)n1			
855 nM	328 nM	75%		Not Active	7 µM (≈ 4.43 µg/mL)		> 14%	> 18500 nM				CCC(=O)c1ccc(-c2cn(-c3ccc(CCN4CCc5cc(OC)c(OC)cc5C4)cc3)nn2)cc1NC(=O)c1cccc(O)n1			
< 100 nM	116 nM	95%	Not Active	Not Active	1 µM (≈ 0.651 µg/mL)							CCC(=O)c1ccc(-c2cn(-c3ccc(CCN4CCc5cc(OC)c(OC)cc5C4)cc3)nn2)cc1NC(=O)c1cccc(Cl)n1			

The remaining lines, values behind:

Compound	Therm_solubility [1]	IC50 ([2]; read-out: IC50)	Emax at 2 h, 10 µM [3]	IC50 ([4]; kb-v1)	IC50 [5]	solubility kinetic at 2 h [6]	IC50 ([2]; mcf7/topo)	Emax at 10 min, 10 µM [7]	IC50 ([4]; read-out: IC50)	Emax at 1 h [11]	IC50 ([5]; read-out: IC50)	Stabilty [12]	Activity [8]	Activity [9]	Imax [10]
CCC(=O)c1ccc(-c2cn(CC(=O)O)nn2)cc1NC(=O)c1cc(=O)c2ccccc2o1				Not Active	Not Active	10 µM (≈ 4.46 µg/mL)	Not Active								
Cc1ccc(-c2cn(CCN3CCOCC3)nn2)c(NC(=O)c2cc(=O)c3ccccc3o2)c1	1144 nM	188 nM	108%			10 µM (≈ 4.6 µg/mL)		> 13%	> 1600 nM	46%	> 1470 nM			Non-Toxic	> 22%
CCC(=O)c1ccc(-c2cn(CCN3CCOCC3)nn2)cc1NC(=O)c1cc(=O)c2ccccc2o1	999 nM	312 nM	95%			10 µM (≈ 5.02 µg/mL)		92%	1340 nM		2080 nM		Non-Toxic		66%
COC(=O)c1ccc(-c2cn(-c3ccc(CCN4CCc5cc(OC)c(OC)cc5C4)cc3)nn2)cc1NC(=O)c1ccc2ccccc2n1				Not Active											
COC(=O)c1ccc(Br)cc1NC(=O)c1cc(=O)c2ccccc2o1	109 nM	140 nM	91%	Not Active	Not Active	10 µM (≈ 4.02 µg/mL)									
COC(=O)c1ccc(Br)cc1NC(=O)c1ccc2ccccc2n1		1920 nM	86%	Not Active	Not Active										
Cc1ccc(-c2cn(CCN3CCCC3)nn2)c(NC(=O)c2cc(=O)c3ccccc3o2)c1	1228 nM	109 nM	103%	Not Active	Not Active	7 µM (≈ 3.1 µg/mL)				29%		Stable			
Cc1ccc(-c2cn(CCO)nn2)c(NC(=O)c2cc(=O)c3ccccc3o2)c1	< 100 nM	447 nM	91%	Not Active	Not Active	3 µM (≈ 1.17 µg/mL)									
COc1cc2c(cc1OC)CN(CCc1ccc(-n3cc(-c4ccccc4)nn3)cc1)CC2		3610 nM	41%	Not Active	Not Active										
CCC(=O)c1ccc(-c2cn(-c3ccc(CCN4CCc5cc(OC)c(OC)cc5C4)cc3)nn2)cc1NC(=O)c1ccc2ccccc2c1	< 100 nM	249 nM	70%	Not Active	Not Active	3 µM (≈ 2 µg/mL)									
CCC(=O)c1ccc(-c2cn(-c3ccc(CCN4CCc5cc(OC)c(OC)cc5C4)cc3)nn2)cc1NC(=O)c1cc2ccccc2o1	< 100 nM	120 nM	78%	Not Active	Not Active	7 µM (≈ 4.59 µg/mL)									
CCC(=O)c1ccc(-c2cn(CCN3CCCC3)nn2)cc1NC(=O)c1cc(=O)c2ccccc2o1	1483 nM	158 nM	70%	Not Active	Not Active	30 µM (≈ 14.6 µg/mL)									
CCC(=O)c1ccc(-c2cn(CCO)nn2)cc1NC(=O)c1cc(=O)c2ccccc2o1	575 nM	> 1100 nM	> 71%			3 µM (≈ 1.3 µg/mL)		> 41%	> 2290 nM		> 1960 nM				> 33%
CCC(=O)c1ccc(-c2cn(-c3ccc(CCN4CCc5cc(OC)c(OC)cc5C4)cc3)nn2)cc1NC(=O)c1cc(=O)c2ccccc2o1	149 nM	80 nM	65%	Not Active	Not Active	7 µM (≈ 4.79 µg/mL)									
